Screening data: PubChem BioAssay, several laboratories
Hits are enriched below; roughly 0.99% of the tested compounds scored in any of these assays.
Arrestin-AP2 inh: blocks beta-arrestin peptide binding to AP2 adaptin; FITC-arrestin peptide / GST-AP2 beads, flow cytometry; AP2 beta2 appendage carries R879A mutation; inhibition, % at 10 µM; actives 0.31% (n = 340,000);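 active = inhibition above a set limit, near 3 SD of compounds lacking own fluorescence, cut at about 54% in these data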
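Material – GST-tagged AP2 beta2-adaptin appendage (R879A) on 4 µm glutathione beads · Probe or stimulus – fluorescein-tagged arrestin peptide at 50 nM final · Timing – 12 min plus 1 h, RT · Detection – bead flow cytometry, FITC channel · Read-out basis – inhibition as reduced fluorescein signal on beads, percent · Medium – PBS plus Tween 20 (0.05%) and BSA (0.1%)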
DYRK1A inh: inhibitors of rat Dyrk1A kinase; inhibition, % at 12.5 µM; ADP-Glo luminescence, NFATc1 peptide; actives 0.43% (n = 310,000); Q63470; in the data active = inhibition above about 50%
Rin1-Abl PPI inh: blocks binding of human Rin1 to Abl; TR-FRET Rin1/Abl binding, biochemical; inhibition, % at 7.35 µM; actives 0.4% (n = 360,000); in the data active = inhibition above about 5%, passing the limit was not always enough
GSK3B inh: blocks human GSK3beta kinase activity; GST-GSK3beta kinase, ADP-Glo luminescence, 60 min; stronger effect = lower value; P49841; actives 0.038% (n = 300,000); activity score (negative = inhibition), % at 10 µM;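 active = more than half of replicate wells score below -50%, meaning over 50% inhibition versus plate controls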
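Test system – GST-tagged human GSK3beta kinase, cell-free · Incubation – 60 min enzyme reaction, room temperature · Signal – ADP-Glo luminescence · Also added – peptide substrate and ATP at 25 µM · Controls – DMSO neutral wells and GW8510 at 20 µM as positive · Buffer or medium – Tris/MgCl2 kinase buffer · Measure – Luminescence-derived activity versus plate DMSO and GW8510 wells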
GSK3 alpha inh: inhibitors of human GSK-3 alpha kinase. inhibition, % at 10 µM. actives 0.1% (n = 320,000). ADP-Glo luminescence, 60 min;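 active = more than half of replicates show inhibition above 20%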;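 also: GST-tagged GSK-3 alpha with peptide substrate and 25 µM ATP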
Target sequence (P49840 whole entry, looked up): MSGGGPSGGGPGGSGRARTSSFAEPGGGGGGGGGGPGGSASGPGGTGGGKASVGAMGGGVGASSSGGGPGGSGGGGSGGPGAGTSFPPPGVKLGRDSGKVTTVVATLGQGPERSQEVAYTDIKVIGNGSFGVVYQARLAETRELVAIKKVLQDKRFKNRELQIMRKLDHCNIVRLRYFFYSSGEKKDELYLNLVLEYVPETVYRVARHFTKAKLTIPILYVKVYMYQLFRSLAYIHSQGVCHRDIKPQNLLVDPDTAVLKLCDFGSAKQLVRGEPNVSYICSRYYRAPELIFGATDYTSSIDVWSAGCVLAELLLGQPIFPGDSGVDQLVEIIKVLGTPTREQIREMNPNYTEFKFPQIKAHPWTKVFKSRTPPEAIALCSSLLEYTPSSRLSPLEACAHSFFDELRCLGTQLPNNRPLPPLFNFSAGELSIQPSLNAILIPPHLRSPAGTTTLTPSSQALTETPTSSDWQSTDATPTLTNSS
STK33 inh: inhibitors of human STK33 kinase; Q9BYT3; AID 2661; actives 0.073% (n = 320,000); inhibition, % at 10 µM; purified STK33, MBP phosphorylation, ADP-Glo luminescence;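 active = inhibition at or above 25%, using the most active replicate where run in duplicate; inactive = inhibition below 25%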
Arr AP2 CP1: blocks beta-arrestin peptide binding to human AP2. AID 504908. GST-AP2 beads, FITC arrestin peptide binding, flow cytometry; GST-fused beta2-adaptin appendage, R879A mutant. actives 2% (n = 1,300). inhibition, % at 10 µM. shares compounds with Arrestin-AP2 inh;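 active = inhibition above a set limit, roughly 3 SD of non-fluorescent compound noise, cut at about 38% in these data; inactive = inhibition at or below that limit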;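 also: loss of bead fluorescence from 50 nM FITC arrestin peptide bound to appendage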
GST-FITC bead: GST-GSH bead binding interference, counter-screen; actives 2% (n = 1,300); AID 588338; GST-fluorescein binding to GSH beads, fluorescence; inhibition, % at 10 µM; shares compounds with Arrestin-AP2 inh;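 active = inhibition above 50%, about 3 SD of the inhibition seen with non-fluorescent compounds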;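 also: fluorescein maleimide labelled GST captured on 4 micron glutathione beads; higher means more loss of bead fluorescence from quenching or blocked binding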
Each line names hits and unclear results; the compound was inactive in the other large screens (follow-up assays come after a bar, where shown).

CN1C(=O)N(CC(=O)Nc2ccc3c(c2)OCO3)C(=O)C12CCCCC2	none (no result: Arrestin-AP2 inh, DYRK1A inh, GSK3B inh, GSK3 alpha inh, STK33 inh)
CC1CCN(S(=O)(=O)N2CCC(C(=O)O)CC2)CC1	Arrestin-AP2 inh 56 | Arr AP2 CP1 inactive | GST-FITC bead inactive
COc1ccc(Cl)cc1NC(=O)CC(C)=O	none | Arr AP2 CP1 inactive | GST-FITC bead inactive
COc1ccc(NC(=O)/C(=C\c2cc(OC)c(OC)cc2[N+](=O)[O-])NC(=O)c2ccccc2)cc1	Arrestin-AP2 inh 59.8 | Arr AP2 CP1 inactive | GST-FITC bead inactive
O=C(CSc1nccn1Cc1ccc(F)cc1)NC1CCCCC1	none (no result: Arrestin-AP2 inh, DYRK1A inh, GSK3B inh, GSK3 alpha inh, STK33 inh)
CCC[C@@H](NS(=O)(=O)c1ccc(C)cc1)C(=O)Oc1ccc2c3c(c(=O)oc2c1)CCC3	Arrestin-AP2 inh 57 | Arr AP2 CP1 inactive | GST-FITC bead inactive
C#CCOCCOCCOCCNc1nc(N2CCN(C(=O)CCCCCCCCCCNC(=O)Cn3cc(CCCCCN)nn3)CC2)nc(N2CCN(C(=O)CCCCCCCCCCNC(=O)[C@H](CO)n3cc(CCCCCN)nn3)CC2)n1	none (no result: GSK3B inh)
COc1ccccc1C1/C(=C(\O)c2ccc3c(c2)OCCO3)C(=O)C(=O)N1CCCn1ccnc1 (configuration not stated)	none
O=C(NN1C(=O)c2ccccc2NC1c1ccoc1)c1ccc([N+](=O)[O-])cc1 (configuration not stated)	Arrestin-AP2 inh 57 | Arr AP2 CP1 inactive | GST-FITC bead inactive
Cc1ccc2cccc(CC(=O)NN)c2c1	none (no result: Arrestin-AP2 inh, DYRK1A inh, GSK3B inh, GSK3 alpha inh, STK33 inh)
O=C(/C=C/c1ccc(Cl)cc1)NC(=S)Nc1ccc(CN2CCOCC2)cc1	Arrestin-AP2 inh 105 | Arr AP2 CP1 inactive | GST-FITC bead inactive
COc1ccc(CCNC(=O)c2cc(S(=O)(=O)N3CCOCC3)ccc2N2CCCC2)cc1OC	none | Arr AP2 CP1 inactive | GST-FITC bead inactive
Cc1ccc2[nH]c(=O)c3cc(C(=O)N(C)c4ccc(C)c(C)c4)sc3c2c1	Arrestin-AP2 inh 58 (no result: DYRK1A inh) | Arr AP2 CP1 inactive | GST-FITC bead inactive
O=C1NCC(O)=C1C=NCCO	none
Cn1c(N)c(C(=O)COC(=O)CCC2CCCCC2)c(=O)n(C)c1=O	Arrestin-AP2 inh 55 | Arr AP2 CP1 inactive | GST-FITC bead inactive
CCC(C(=O)Nc1ccc2c(c1)OCCO2)n1c(=O)[nH]c2ccccc2c1=O (configuration not stated)	none | Arr AP2 CP1 inactive | GST-FITC bead inactive
Cc1cc(NS(=O)(=O)c2ccccc2)c([N+](=O)[O-])cc1C	Arrestin-AP2 inh 62 | Arr AP2 CP1 inactive | GST-FITC bead inactive
Cc1cc(NC(=O)C(C)SCC(=O)OCc2ccc(Cl)cc2Cl)no1 (configuration not stated)	none (no result: DYRK1A inh, GSK3B inh)
CCOC(=O)C1CCCN(Cc2ccccc2C)C1 (configuration not stated)	none
CCCCNC(=O)N1c2ccccc2CC1C (configuration not stated)	Arrestin-AP2 inh 57 | Arr AP2 CP1 inactive | GST-FITC bead inactive
COc1ccc(CCCN2CCC(CN3CCNC(=O)C3=O)CC2)cc1OC	none (no result: DYRK1A inh, GSK3B inh, GSK3 alpha inh, STK33 inh)
Cc1ccc(F)cc1C(=O)N1CCCC1(C)C(=O)NCC(C)C (configuration not stated)	none (no result: Arrestin-AP2 inh, DYRK1A inh, GSK3B inh, GSK3 alpha inh, STK33 inh)
C#CCOCC1CN(C)C(=O)O1 (configuration not stated)	none (no result: Arrestin-AP2 inh, DYRK1A inh, GSK3B inh, GSK3 alpha inh, STK33 inh)
O=C(COC(=O)c1cccc(Br)c1)NC1CCCCCCC1	none (no result: Arrestin-AP2 inh, DYRK1A inh, GSK3B inh, GSK3 alpha inh, STK33 inh)
Cc1cc2ncn(C(=O)c3ccc(F)cc3)c2cc1C	none
CC(OC(=O)/C(C#N)=C/c1ccco1)C(=O)N(C)c1ccccc1 (configuration not stated)	none (no result: GSK3B inh)
Cc1ccccc1CCNC(=O)c1ccc(Cl)c(S(=O)(=O)N2CC(C)OC(C)C2)c1 (configuration not stated)	none (no result: GSK3B inh)
COc1ccc(C(=O)NNC(=O)CCC(=O)NNC(=O)c2ccc(OC)cc2)cc1	none
CC(=O)Nc1ccc(NC(=O)C(C)OC(=O)c2ccc3[nH]c(C)c(C)c3c2)cc1 (configuration not stated)	Arrestin-AP2 inh 57 | Arr AP2 CP1 inactive | GST-FITC bead inactive
CCOC(=O)C1CCCN(C(=O)c2cn(CC)c(=O)c3cc(OC)c(OC)cc23)C1 (configuration not stated)	none
Cn1c(N)c(C(=O)COC(=O)c2cncc(Br)c2)c(=O)n(C)c1=O	Arrestin-AP2 inh 61 (no result: DYRK1A inh) | Arr AP2 CP1 inactive | GST-FITC bead inactive
CC(OC(=O)c1ccncc1)C(=O)Nc1cccc(Cl)c1 (configuration not stated)	Arrestin-AP2 inh 80.5 | Arr AP2 CP1 inactive | GST-FITC bead inactive
O=C(Nc1c(C(=O)N2CCCC2)cnn1-c1ccccc1)c1cccc(F)c1	none
CCOC(=O)C1CCN(c2cc3c(cc2NC(=O)c2ccccc2Br)n(C)c(=O)n3C)CC1	none | Arr AP2 CP1 inactive | GST-FITC bead inactive
Cc1cc(F)ccc1C(O)c1ncc(-c2ccc3ccccc3c2)[nH]1 (configuration not stated)	none (no result: Arrestin-AP2 inh, DYRK1A inh, GSK3B inh, GSK3 alpha inh, STK33 inh)
CCOc1cc(C(=O)OCC(=O)c2c(N)n(C)c(=O)n(C)c2=O)cc(OCC)c1OCC	none (no result: GSK3 alpha inh, STK33 inh)
CCC1CCCCN1S(=O)(=O)c1ccc(NC(=O)c2snnc2C)cc1 (configuration not stated)	none (no result: GSK3 alpha inh, STK33 inh)
Cc1ccc(S(=O)(=O)N2CCCCC2)cc1NC(=O)c1ccncc1	none (no result: GSK3B inh, GSK3 alpha inh, STK33 inh) | Arr AP2 CP1 inactive | GST-FITC bead inactive
CCOc1ccc(C(=O)Nc2ccc3[nH]ncc3c2)cc1	none
COc1cc(OC)cc(C(=O)NNC(=O)C(CCC(N)=O)NS(=O)(=O)c2ccc(Cl)cc2)c1 (configuration not stated)	none (no result: GSK3B inh, GSK3 alpha inh, STK33 inh)
CN(Cc1cccc(F)c1)C(=O)c1ccccc1Sc1ccccc1C#N	none
CC1(C)C(=O)C=CC(=O)C(C)(C)C(=O)C=CC(=O)C(C)(C)C2=CC=C(O2)C(C)(C)C(=O)C=CC1=O	none (no result: GSK3B inh, GSK3 alpha inh, STK33 inh)
CC(C)[C@H](NC(=O)c1cc2cc(Cl)ccc2n1C)C(=O)N[C@@H](C(=O)O)c1ccccc1	none
Cc1ccc(-c2cc(C(F)F)n3ncc(C(=O)N4CCCc5ccccc54)c3n2)cc1	none | Arr AP2 CP1 inactive | GST-FITC bead inactive
Cc1cccc(C(=O)OCC(=O)c2c(N)n(CC(C)C)c(=O)n(C)c2=O)c1O	none | Arr AP2 CP1 inactive | GST-FITC bead inactive
Cc1ccc(C(=O)NCC(=O)OCC(=O)c2c(N)n(C)c(=O)n(C)c2=O)s1	Arrestin-AP2 inh 75 | Arr AP2 CP1 inactive | GST-FITC bead inactive
COc1ccc(CN=CC2=C(O)CC(C)(C)CC2=O)cc1	none
COc1ccc(C(=O)NNC(=O)CCCCC(=O)NNC(=O)c2ccc(OC)cc2)cc1	Arrestin-AP2 inh 62 | Arr AP2 CP1 inactive | GST-FITC bead inactive
CCc1nnc(NC(=O)CN2CCCC(C)C2)s1 (configuration not stated)	none
COc1cc(/C=C(\C#N)c2nc3ccccc3[nH]2)ccc1OC(=O)c1ccco1	Arrestin-AP2 inh 97 | Arr AP2 CP1 inactive | GST-FITC bead inactive
